Screens as filed in PubChem.
MsrA inhibitor: bovine MsrA enzyme inhibitors, primary screen, biochemical, absorbance, HTS | purified bovine MsrA, absorbance read-out | inhibition, % at 15.5 µM | hit rate 0.75% among 360,000; in the data active means inhibition above about 4.5%;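 further: 0% = vehicle wells with enzyme and 100% = reference inhibitor wells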
MsrA act: bovine MsrA enzyme activators, primary screen, biochemical, absorbance, HTS. Methionine sulfoxide reductase A (Bos taurus). hit rate 0.3% among 360,000. purified bovine MsrA, absorbance read-out. AID 602163, 2012. activation, % at 10.6 µM; in the data active means activation above about 7.5%;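 further: 0% = vehicle and 100% = reference activator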
MC4R barr agon: MC4R agonists recruiting beta-arrestin, primary screen, cell-based, luminescence, agonist arm of biased-ligand search | U2OS MC4R beta-arrestin complementation; percent of melanotan II response, DMSO zero | hit rate 0.98% among 360,000 | activation, % at 8.9 µM;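 active means activation above a per-plate cutoff, the mean activation of sample wells on that plate plus 3 SD, cut at about 8% in these data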
Target sequence (P32245 whole entry, looked up): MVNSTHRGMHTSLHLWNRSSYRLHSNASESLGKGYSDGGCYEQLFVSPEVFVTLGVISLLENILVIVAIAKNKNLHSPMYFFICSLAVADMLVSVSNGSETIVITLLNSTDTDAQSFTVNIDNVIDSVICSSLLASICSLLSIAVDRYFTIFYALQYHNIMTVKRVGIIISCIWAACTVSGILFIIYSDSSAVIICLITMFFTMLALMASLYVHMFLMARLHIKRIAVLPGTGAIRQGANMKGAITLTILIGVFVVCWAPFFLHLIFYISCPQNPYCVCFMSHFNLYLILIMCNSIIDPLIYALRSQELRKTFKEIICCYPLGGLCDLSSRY
MC4R antag cAMP: MC4R antagonists of cAMP signaling, primary screen, cell-based, TR-FRET, antagonist arm of biased-ligand search | MC4R-expressing cells, MTII-stimulated cAMP, LANCE TR-FRET | Melanocortin receptor 4 (Homo sapiens), P32245 | hit rate 0.48% among 360,000 | AID 540295, 2011 | inhibition, % at 6.5 µM;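 active means inhibition above its plate's cutoff, the mean of tested wells on that plate plus 3 SD, cut at about 29% in these data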;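 further: 0% = Melanotan II alone and 100% = Melanotan II plus saturating MCL0020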
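Assay system: U2OS-MC4R stable cell line; Also added: Melanotan II; Technique: Eu-cAMP/anti-cAMP TR-FRET, emission 671 nm; Times: 30-min compound, 1-h challenge, 1-h detection, room temperature.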
An asterisk follows results filed as active; x = no result shown. Hits are enriched below; roughly 2.3% of the tested compounds scored in any of these assays.

SMILES	MsrA inhibitor	MsrA act	MC4R barr agon	MC4R antag cAMP
S=C(NCc1ccc(Cl)cc1Cl)Nc1ccccc1	0.6	0.7	8.9*	11.8
COc1ccc(/C=N/NC(=O)c2nc(Cl)c(Cl)c(N)c2Cl)cc1COc1ccc(F)cc1F	2.5	-3.4	10.6*	-7.7
N#C/C(=C(/O)c1cc2ccccc2o1)c1nc2ccccc2s1	-0.1	-2.1	-0.5	17.1
O=C1c2cccc([N+](=O)[O-])c2C(=O)N1c1cccnc1	0.2	-4.7	0.4	19.3
Cc1ccccc1Nc1nc(CSc2nnc(-c3ccoc3C)n2C)cs1	-1.2	-3.0	-2.1	9.1
O=C1NC[C@@H](c2ccccc2)OC(=O)[C@H](Cc2ccc(F)cc2)C/C=C\C[C@H]1CC(=O)N(CCO)Cc1ccccc1	-0.5	-0.4	-1.8	15.3
O=C(C1CC2CCC1C2)N1CCN(Cc2ccc3c(c2)OCO3)CC1 (stereo not drawn)	-0.1	x	x	x
CC(NCc1cccc(OCc2ccccc2)c1)C(O)c1ccccc1 (stereo not drawn)	-1.6	-1.9	5.0	-2.8
CN(N=Nc1ccc([N+](=O)[O-])cc1)c1ccccc1	0.3	-3.5	8.3*	-0.4
COc1ccc(/C=N/Nc2nc(N3CCCCC3)nc(N3CCCCC3)n2)cc1[N+](=O)[O-]	1.4	-1.3	0.4	25.0
CCN1C(=O)/C(=C\c2ccc(F)cc2)N=C1SCC(=O)NCc1ccco1	0.3	-12.8	8.6*	2.0
O=Cc1ccc(-c2ccc([N+](=O)[O-])cc2Cl)o1	5.5*	3.4	-0.1	4.4
Cc1ccccc1C[n+]1cccc2ccccc21	1.2	-3.7	-2.4	0.6
COc1ccc(/C=C(\C#N)C(=O)N=CN(C)C)cc1	0.9	-1.9	-0.3	10.6
CCCCn1c(N)c(N(CC(C)C)C(=O)C2CCC2)c(=O)[nH]c1=O	0.4	-1.9	1.8	8.7
O=C(NCC(=O)N1CCN(S(=O)(=O)/C=C/c2ccccc2)CC1)c1ccccc1F	-1.1	-5.2	-1.6	-1.6
O=C(O)/C=C/c1cn(-c2ccccc2)nc1-c1ccc2c(c1)OCCO2	-0.6	-7.8	-2.8	6.8
COc1ccc(NC(=O)/C(C#N)=C/c2ccc(Br)o2)cc1	1.5	-7.3	-0.5	-6.6
O=C(Nc1ccc(Cl)cc1Cl)c1cccc(N2C(=O)C=CC2=O)c1	1.0	-5.2	-0.5	57.2*
COc1cc(/C=C2\CCC/C(=C\c3ccc(O)c(OC)c3)C2=O)ccc1O	2.0	-0.6	29.8*	12.7
C=C(CN(C)C)C(=O)c1cc(C)ccc1C	0.5	-5.3	-4.4	47.5*
CCOC(=O)c1c(C)n(OCc2ccccc2)c2ccc3nonc3c12	-0.8	-0.2	8.8*	0.6
CCOC(=O)C1=C(CSc2nccn2C)NC(=O)NC1c1ccc2c(c1)OCO2 (stereo not drawn)	0.3	-4.7	9.2*	4.5
O=C(COC(=O)/C=C/c1cc(Br)ccc1F)Nc1ccc2[nH]c(=O)[nH]c2c1	0.4	-3.0	8.9*	1.9
Cc1cc(Cl)cc(Cl)c1OCC(=O)NCc1ccco1	0.6	-2.1	-1.0	3.9
SMILES	MsrA inhibitor	MsrA act	MC4R barr agon	MC4R antag cAMP
O=[N+]([O-])c1nn(-c2ccccc2)[n+]([O-])c1N1CCN(c2ccccc2F)CC1	1.8	-11.8	9.3*	-4.6
O=C(/C=C\c1cn(-c2ccccc2)nc1-c1ccc2c(c1)OCCO2)N1CCOCC1	0.3	-11.3	8.5*	6.9
CCCCN(CC)CCNc1c(N2CCN(C(=O)OCC)CC2)c(=O)c1=O	-0.7	-7.2	2.1	-0.3
Cc1c(C(=O)NCc2ccccn2)oc2ccc(S(=O)(=O)N3CCC4(CC3)OCCO4)cc12	-0.3	-7.3	-0.9	2.3
CC(C)CCN1CCN=C1Nc1ccccc1	-0.9	-0.7	0.0	9.1
O=C(Nc1ccc2ccccc2c1)c1ccccc1Cl	-0.6	0.2	-2.9	8.4
CN(C)N=Nc1nc2c([nH]1)c(=O)n(C)c(=O)n2C	2.0	-3.4	-0.6	-4.7
CN1CCC(Oc2ccc(Sc3ccccc3)cc2)CC1	0.7	5.0	-0.1	-1.4
CC(C)C1S/C(=N/N=C/c2ccco2)NC1=O (stereo not drawn)	4.7*	0.0	-1.8	5.3
Cc1cc(=O)[nH]c(NCCO)n1	-0.4	0.2	-1.3	6.5
COc1ccc(C(=O)/C=C/Nc2cccc(O)c2)cc1	2.2	-2.7	-0.8	6.3
CCC(C)N(C(=O)COC(=O)/C=C/c1ccc(O)c(OC)c1)C1CCS(=O)(=O)C1 (stereo not drawn)	3.7	-8.6	0.3	5.6
CCN(CC)c1ccc(NC(=O)CSc2nc(C3CC3)nc3ccccc23)cc1C	-0.2	-0.3	8.9*	-16.1
CS(=O)(=O)c1ccc2nc(NC(=O)c3ccc(Cn4cc(Br)cn4)o3)sc2c1	5.4*	-6.6	0.3	2.2
c1ccc(-c2ccc(C3=Nn4c(nnc4-c4cc(-c5ccccc5)n[nH]4)SC3)cc2)cc1	2.0	-2.8	9.7*	0.4
COc1ccc(NC(=O)CCn2c(=S)[nH]c3ccccc3c2=O)cc1	0.6	-5.5	8.6*	8.4
N#C/C(=C(/O)COC(=O)COc1cccc(Br)c1)c1nc2ccccc2[nH]1	0.6	-1.8	19.9*	6.1
CN1C(=O)NC(c2ccc(O)cc2)C(C(=O)c2cccs2)C1(O)C(F)(F)F (stereo not drawn)	4.5*	-10.9	-0.3	-1.5
CC(=O)c1ccc(-c2ccc(C(=O)N3CCC(C(N)=O)CC3)o2)cc1	7.6*	-3.5	-0.7	9.5
COc1ccc2c(c1)c(CC(=O)Nc1cc(C)ccc1C)c(C)n2C(=O)c1ccc(Cl)cc1	3.3	-5.2	-1.6	3.4
O=C(COc1ccccc1)N[C@@H]1c2ccccc2CC[C@@H]1OCc1ccccc1	-0.2	-0.4	8.4*	16.9
Cc1ccc(S(=O)(=O)N2CCN(C(=O)c3cc(-c4cccs4)nn3-c3ccccc3)CC2)cc1	0.6	-6.4	0.6	0.2
NC(=O)c1ccccc1OCC(=O)N1CCCc2ccccc21	-0.2	-2.8	-2.1	6.4
